Data from ChEMBL document CHEMBL1158356, “Synthesis, anti-tuberculosis activity and 3D-QSAR study of amino acid conjugates of 4-(adamantan-1-yl) group containing quinolines” (Eur J Med Chem, 2009).
Values after ≈ are worked out from the molar mass of the structure shown.

Legend:
[1] = test system: Mycobacterium tuberculosis; assay: Antimycobacterial activity against rifampicin/isoniazid-susceptible Mycobacterium tuberculosis H37Rv ATCC 27294 at 6.25 ug/ml after 5 days by microplate alamar blue assay; format: functional; conditions: H37Rv ATCC 27294, 120 h
In short: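 M. tuberculosis H37Rv (ATCC 27294, rifampicin- and isoniazid-susceptible) screened by Microplate Alamar Blue Assay at a single concentration of 6.25; read-out is % growth inhibition. Compounds showing fluorescence were instead tested in the BACTEC 460 radiometric system.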

[2] = test system: Mycobacterium tuberculosis; assay: Antimycobacterial activity against rifampicin/isoniazid-susceptible Mycobacterium tuberculosis H37Rv ATCC 27294 by BACTEC 460 radiometric method; format: functional, organism-based
In short: (§1)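 Radiometric BACTEC 460 growth test on H37Rv (ATCC 27294). Compounds reaching at least 90% inhibition at 6.25 were retested at the lower concentrations 3.125 and 1.0, with % inhibition recorded. […] Isoniazid served as the reference standard.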

[3] = test system: Vero; assay: Cytotoxicity against african green monkey Vero cells up to 50 ug/ml; format: cell-based; conditions: chlorocebus sabaeus
[4] = test system: Mycobacterium tuberculosis; assay: Antimycobacterial activity against rifampicin/isoniazid-susceptible Mycobacterium tuberculosis H37Rv ATCC 27294 at 3.125 ug/ml by BACTEC 460 radiometric method; format: functional; in short: as §1

Structure (SMILES)	inhibition at 6.25 µg/mL [1]	IC50 [2]	Activity [3]	inhibition at 3.125 µg/mL [4]	MIC99 [2]
NNC(=O)c1cc(C23CC4CC(CC(C4)C2)C3)c2ccccc2n1	99%	–	–	–	–
COC(=O)[C@H](CCCCNC(=O)OCc1ccccc1)NC(=O)c1cc(C23CC4CC(CC(C4)C2)C3)c2ccccc2n1	78%	3.16 µM	–	–	–
CC(C)(C)OC(=O)N[C@@H](Cc1ccc(OCc2ccccc2)cc1)C(=O)NNC(=O)c1cc(C23CC4CC(CC(C4)C2)C3)c2ccccc2n1	42%	12.9 µM	–	–	–
COC(=O)[C@H](Cc1ccccc1)NC(=O)c1cc(C23CC4CC(CC(C4)C2)C3)c2ccccc2n1	60%	8.91 µM	–	–	–
N=C(N)NCCC[C@H](N)C(=O)NNC(=O)c1cc(C23CC4CC(CC(C4)C2)C3)c2ccccc2n1	92%	1.15 µM	–	–	–
NC(=O)c1cc(C23CC4CC(CC(C4)C2)C3)c2ccccc2n1	98%	–	–	–	–
C[C@H](NC(=O)OC(C)(C)C)C(=O)NNC(=O)c1cc(C23CC4CC(CC(C4)C2)C3)c2ccccc2n1	88%	1.74 µM	–	–	–
NNC(=O)[C@H](Cc1ccccc1)NC(=O)c1cc(C23CC4CC(CC(C4)C2)C3)c2ccccc2n1	50%	13.5 µM	–	–	–
NNC(=O)[C@H](Cc1c[nH]c2ccccc12)NC(=O)c1cc(C23CC4CC(CC(C4)C2)C3)c2ccccc2n1	60%	8.32 µM	–	–	–
COC(=O)CNC(=O)c1cc(C23CC4CC(CC(C4)C2)C3)c2ccccc2n1	52%	15.5 µM	–	–	–
N[C@@H](Cc1c[nH]cn1)C(=O)NNC(=O)c1cc(C23CC4CC(CC(C4)C2)C3)c2ccccc2n1	88%	1.86 µM	–	–	–
NCC(=O)NNC(=O)c1cc(C23CC4CC(CC(C4)C2)C3)c2ccccc2n1	35%	30.2 µM	–	–	–
CC(C)(C)OC(=O)N[C@@H](Cc1ccccc1)C(=O)NNC(=O)c1cc(C23CC4CC(CC(C4)C2)C3)c2ccccc2n1	85%	1.95 µM	–	–	–
COC(=O)[C@H](CCCNC(=O)OCc1ccccc1)NC(=O)c1cc(C23CC4CC(CC(C4)C2)C3)c2ccccc2n1	66%	5.89 µM	–	–	–
COC(=O)[C@H](Cc1ccc(OCc2ccccc2)cc1)NC(=O)c1cc(C23CC4CC(CC(C4)C2)C3)c2ccccc2n1	58%	7.94 µM	–	–	–
CC(C)(C)OC(=O)N[C@@H](Cc1c[nH]c2ccccc12)C(=O)NNC(=O)c1cc(C23CC4CC(CC(C4)C2)C3)c2ccccc2n1	–	0.0513 µM	Non-toxic	99%	–
CC(C)(C)OC(=O)N[C@@H](Cc1c[nH]cn1)C(=O)NNC(=O)c1cc(C23CC4CC(CC(C4)C2)C3)c2ccccc2n1	–	0.0562 µM	Non-toxic	99%	–
CSCC[C@H](NC(=O)OC(C)(C)C)C(=O)NNC(=O)c1cc(C23CC4CC(CC(C4)C2)C3)c2ccccc2n1	56%	8.91 µM	–	–	–
CC(C)C[C@H](NC(=O)c1cc(C23CC4CC(CC(C4)C2)C3)c2ccccc2n1)C(=O)NN	83%	2.95 µM	–	–	–
CCC(C)[C@H](NC(=O)OC(C)(C)C)C(=O)NNC(=O)c1cc(C23CC4CC(CC(C4)C2)C3)c2ccccc2n1 (stereo not given in full)	90%	1.29 µM	–	–	–
CC(C)(C)OC(=O)NCCC[C@H](NC(=O)OC(C)(C)C)C(=O)NNC(=O)c1cc(C23CC4CC(CC(C4)C2)C3)c2ccccc2n1	75%	3.09 µM	–	–	–
NC(=O)CC[C@H](N)C(=O)NNC(=O)c1cc(C23CC4CC(CC(C4)C2)C3)c2ccccc2n1	45%	17 µM	–	–	–
CC[C@H](C)[C@H](NC(=O)c1cc(C23CC4CC(CC(C4)C2)C3)c2ccccc2n1)C(=O)NN	70%	6.17 µM	–	–	–
NCCC[C@H](N)C(=O)NNC(=O)c1cc(C23CC4CC(CC(C4)C2)C3)c2ccccc2n1	26%	40.7 µM	–	–	–
CC(C)C[C@H](NC(=O)OC(C)(C)C)C(=O)NNC(=O)c1cc(C23CC4CC(CC(C4)C2)C3)c2ccccc2n1	90%	1.29 µM	–	–	–
COC(=O)[C@H](Cc1c[nH]cn1)NC(=O)c1cc(C23CC4CC(CC(C4)C2)C3)c2ccccc2n1	–	0.0692 µM	Non-toxic	99%	–

Structure (SMILES)	inhibition at 6.25 µg/mL [1]	IC50 [2]	Activity [3]	inhibition at 3.125 µg/mL [4]	MIC99 [2]
NCCCC[C@H](NC(=O)c1cc(C23CC4CC(CC(C4)C2)C3)c2ccccc2n1)C(=O)NN	36%	19.5 µM	–	–	–
N[C@@H](Cc1c[nH]c2ccccc12)C(=O)NNC(=O)c1cc(C23CC4CC(CC(C4)C2)C3)c2ccccc2n1	56%	9.77 µM	–	–	–
NCCCC[C@H](N)C(=O)NNC(=O)c1cc(C23CC4CC(CC(C4)C2)C3)c2ccccc2n1	66%	7.24 µM	–	–	–
CC(C)(C)OC(=O)N[C@@H](CCCNC(=N)N)C(=O)NNC(=O)c1cc(C23CC4CC(CC(C4)C2)C3)c2ccccc2n1	–	0.055 µM	Non-toxic	99%	–
COC(=O)[C@H](CCC(N)=O)NC(=O)c1cc(C23CC4CC(CC(C4)C2)C3)c2ccccc2n1	55%	11.5 µM	–	–	–
NNC(=O)[C@H](Cc1c[nH]cn1)NC(=O)c1cc(C23CC4CC(CC(C4)C2)C3)c2ccccc2n1	99%	0.138 µM	–	–	–
NNC(=O)CNC(=O)c1cc(C23CC4CC(CC(C4)C2)C3)c2ccccc2n1	70%	7.08 µM	–	–	–
CCC(C)[C@H](N)C(=O)NNC(=O)c1cc(C23CC4CC(CC(C4)C2)C3)c2ccccc2n1 (stereo not given in full)	75%	4.79 µM	–	–	–
NNC(=O)[C@H](CCC(N)=O)NC(=O)c1cc(C23CC4CC(CC(C4)C2)C3)c2ccccc2n1	50%	14.1 µM	–	–	–
NCCC[C@H](NC(=O)c1cc(C23CC4CC(CC(C4)C2)C3)c2ccccc2n1)C(=O)NN	48%	12.3 µM	–	–	–
CC(C)(C)OC(=O)NCC(=O)NNC(=O)c1cc(C23CC4CC(CC(C4)C2)C3)c2ccccc2n1	60%	8.71 µM	–	–	–
CC(C)C[C@H](N)C(=O)NNC(=O)c1cc(C23CC4CC(CC(C4)C2)C3)c2ccccc2n1	75%	4.79 µM	–	–	–
N[C@@H](Cc1ccc(O)cc1)C(=O)NNC(=O)c1cc(C23CC4CC(CC(C4)C2)C3)c2ccccc2n1	48%	13.8 µM	–	–	–
CC[C@H](C)[C@H](NC(=O)c1cc(C23CC4CC(CC(C4)C2)C3)c2ccccc2n1)C(=O)OC	90%	1.62 µM	–	–	–
N[C@@H](Cc1ccccc1)C(=O)NNC(=O)c1cc(C23CC4CC(CC(C4)C2)C3)c2ccccc2n1	81%	3.16 µM	–	–	–
COC(=O)[C@H](Cc1c[nH]c2ccccc12)NC(=O)c1cc(C23CC4CC(CC(C4)C2)C3)c2ccccc2n1	75%	4.17 µM	–	–	–
CC(C)(C)OC(=O)N[C@@H](CCC(N)=O)C(=O)NNC(=O)c1cc(C23CC4CC(CC(C4)C2)C3)c2ccccc2n1	51%	11 µM	–	–	–
COC(=O)[C@H](CC(C)C)NC(=O)c1cc(C23CC4CC(CC(C4)C2)C3)c2ccccc2n1	83%	2.95 µM	–	–	–
C[C@H](NC(=O)c1cc(C23CC4CC(CC(C4)C2)C3)c2ccccc2n1)C(=O)NN	82%	3.55 µM	–	–	–
C[C@H](N)C(=O)NNC(=O)c1cc(C23CC4CC(CC(C4)C2)C3)c2ccccc2n1	41%	22.9 µM	–	–	–
COC(=O)[C@H](CCSC)NC(=O)c1cc(C23CC4CC(CC(C4)C2)C3)c2ccccc2n1	86%	2.29 µM	–	–	–
CSCC[C@H](N)C(=O)NNC(=O)c1cc(C23CC4CC(CC(C4)C2)C3)c2ccccc2n1	59%	9.55 µM	–	–	–
NNC(=O)[C@H](Cc1ccc(O)cc1)NC(=O)c1cc(C23CC4CC(CC(C4)C2)C3)c2ccccc2n1	44%	16.6 µM	–	–	–
CSCC[C@H](NC(=O)c1cc(C23CC4CC(CC(C4)C2)C3)c2ccccc2n1)C(=O)NN	68%	6.61 µM	–	–	–
COC(=O)[C@H](C)NC(=O)c1cc(C23CC4CC(CC(C4)C2)C3)c2ccccc2n1	73%	5.89 µM	–	–	–
NNC(=O)c1ccncc1 [ISONIAZID]	–	–	–	–	1 µg/mL (≈ 7.29 µM)
